According to ChEMBL document CHEMBL1123716, “Synthesis and tumor uptake of 5-halo-1-(2'-fluoro-2'-deoxy-beta-D-ribofuranosyl)[2-14C]uracils” (J Med Chem, 1987):

What was measured:
Mus musculus [1] = test: Tissue distribution in BDF1 female mice bearing an implanted lewis lung tumor after intravenous injection in liver at 0.25 h.; assay type: ADME, organism-based; conditions: in vivo
How it was run: (§1)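 Female BDF₁ mice (18–20 g) carrying transplanted Lewis lung tumor received 23–193 kBq of the [2-¹⁴C]-labeled nucleoside in normal saline via tail vein. The compound was stored as a dry film and reconstituted just before use. Animals were killed at set times, and tissue ¹⁴C was measured by combustion and liquid scintillation. Values are mean ± SD % injected dose per gram of wet tissue, n = 6.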

Mus musculus [2] = test: Tissue distribution in BDF1 female mice bearing an implanted lewis lung tumor after intravenous injection in git(Section of intestine) at 0.5 h.; assay type: ADME, organism-based; conditions: in vivo
How it was run: (§2)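 Female BDF1 mice (18–20 g) with implanted Lewis lung tumor received the 2-14C compound by tail vein, 23–193 kBq in normal saline, reconstituted from a dry film just before use. Animals were killed at set times and tissues taken for 14C counting by combustion and liquid scintillation. Values are percent injected dose per gram wet tissue, mean ± standard deviation, six animals.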

Mus musculus [3] = test: Tissue distribution in BDF1 female mice bearing an implanted lewis lung tumor after intravenous injection in heart at 4 h.; assay type: ADME, organism-based; conditions: in vivo; how it was run: as §2
Mus musculus [4] = test: Tissue distribution in BDF1 female mice bearing an implanted lewis lung tumor after intravenous injection in heart at 24 h.; assay type: ADME, organism-based; conditions: in vivo; how it was run: as §2
Mus musculus [5] = test: Tissue distribution in BDF1 female mice bearing an implanted lewis lung tumor after intravenous injection in spleen at 4 h.; assay type: ADME, organism-based; conditions: in vivo; how it was run: as §1
Mus musculus [6] = test: Tissue distribution in BDF1 female mice bearing an implanted lewis lung tumor after intravenous injection in spleen at 1 h.; assay type: ADME, organism-based; conditions: in vivo; how it was run: as §1
Mus musculus [7] = test: Tissue distribution in BDF1 female mice bearing an implanted lewis lung tumor after intravenous injection in bone at 0.5 h.; assay type: ADME, organism-based; conditions: in vivo; how it was run: as §2
Mus musculus [8] = test: Tissue distribution in BDF1 female mice bearing an implanted lewis lung tumor after intravenous injection in muscle at 8 h.; assay type: ADME, organism-based; conditions: in vivo; how it was run: as §1
Mus musculus [9] = test: Tissue distribution in BDF1 female mice bearing an implanted lewis lung tumor after intravenous injection in blood at 8 h.; assay type: ADME, organism-based; conditions: in vivo; how it was run: as §2
Mus musculus [10] = test: Tissue distribution in BDF1 female mice bearing an implanted lewis lung tumor after intravenous injection in kidney at 0.5 h.; assay type: ADME, organism-based; conditions: in vivo; how it was run: as §2
Mus musculus [11] = test: Tissue distribution in BDF1 female mice bearing an implanted lewis lung tumor after intravenous injection in muscle at 24 h.; assay type: ADME, organism-based; conditions: in vivo; how it was run: as §1
Mus musculus [12] = test: Tissue distribution in BDF1 female mice bearing an implanted lewis lung tumor after intravenous injection in liver at 0.5 h.; assay type: ADME, organism-based; conditions: in vivo; how it was run: as §1
Mus musculus [13] = test: Tissue distribution in BDF1 female mice bearing an implanted lewis lung tumor after intravenous injection in kidney at 4 h.; assay type: ADME, organism-based; conditions: in vivo; how it was run: as §1
Mus musculus [14] = test: Tissue distribution in BDF1 female mice bearing an implanted lewis lung tumor after intravenous injection in bone at 1 h.; assay type: ADME, organism-based; conditions: in vivo; how it was run: as §2
Mus musculus [15] = test: Tissue distribution in BDF1 female mice bearing an implanted lewis lung tumor after intravenous injection in git(Section of intestine) at 8 h.; assay type: ADME, organism-based; conditions: in vivo; how it was run: as §2
Mus musculus [16] = test: Tissue distribution in BDF1 female mice bearing an implanted lewis lung tumor after intravenous injection in lung at 1 h.; assay type: ADME, organism-based; conditions: in vivo; how it was run: as §1
Mus musculus [17] = test: Tissue distribution in BDF1 female mice bearing an implanted lewis lung tumor after intravenous injection in bone at 8 h.; assay type: ADME, organism-based; conditions: in vivo; how it was run: as §2
Mus musculus [18] = test: Radioactive constituent of other in urine at 2 hr time interval after intravenous injection into BDF1 female mice bearing lewis lung tumor; assay type: ADME, organism-based; conditions: in vivo
How it was run: (§3)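 Radiolabeled nucleoside given in normal saline by tail vein, 23–193 kBq per mouse, to female BDF1 mice (18–20 g) carrying transplanted Lewis lung tumor. Urine was collected when the animals were killed. Components were identified by reverse-phase HPLC with UV at 256 nm on urine spiked with reference compounds, matched to liquid scintillation counts of the eluate. Each is reported as a percent of total urine radioactivity.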

[19] = Total urine activity excreted at 8 hr was estimated from the measurement of loss of tissue activity; assay type: ADME, tissue-based
Mus musculus [20] = test: Tissue distribution in BDF1 female mice bearing an implanted lewis lung tumor after intravenous injection in tumor at 4 h.; assay type: ADME, organism-based; conditions: in vivo
How it was run: (§4)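 Female BDF1 mice (18–20 g) carrying a transplanted Lewis lung tumor were given 23–193 kBq of the [2-14C]-labelled nucleoside in normal saline by tail vein. Animals were killed at set times. Tissue 14C was counted by liquid scintillation, after combustion or directly. Values are percent of injected dose per gram wet tissue, as mean ± standard deviation of six animals.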

Mus musculus [21] = test: Tissue distribution in BDF1 female mice bearing an implanted lewis lung tumor after intravenous injection in liver at 2 h.; assay type: ADME, organism-based; conditions: in vivo; how it was run: as §1
[22] = Total urine activity excreted at 0.5 hr was estimated from the measurement of loss of tissue activity; assay type: ADME, tissue-based
Mus musculus [23] = test: Tissue distribution in BDF1 female mice bearing an implanted lewis lung tumor after intravenous injection in git(Section of intestine) at 24 h.; assay type: ADME, organism-based; conditions: in vivo; how it was run: as §2
Mus musculus [24] = test: Radioactive constituent of uracil in urine at 0.5 hr time interval after intravenous injection into BDF1 female mice bearing lewis lung tumor; assay type: ADME, organism-based; conditions: in vivo; how it was run: as §3
Mus musculus [25] = test: Tissue distribution in BDF1 female mice bearing an implanted lewis lung tumor after intravenous injection in lung at 8 h.; assay type: ADME, organism-based; conditions: in vivo; how it was run: as §1
Mus musculus [26] = test: Radioactive constituent of 5-fluorouracil in urine at 2 hr time interval after intravenous injection into BDF1 female mice bearing lewis lung tumor; conditions: in vivo
Mus musculus [27] = test: Tissue distribution in BDF1 female mice bearing an implanted lewis lung tumor after intravenous injection in spleen at 0.5 h.; assay type: ADME, organism-based; conditions: in vivo; how it was run: as §1
Mus musculus [28] = test: Tissue distribution in BDF1 female mice bearing an implanted lewis lung tumor after intravenous injection in kidney at 1 h.; assay type: ADME, organism-based; conditions: in vivo; how it was run: as §2
Mus musculus [29] = test: Tissue distribution in BDF1 female mice bearing an implanted lewis lung tumor after intravenous injection in git(Section of intestine) at 1 h.; assay type: ADME, organism-based; conditions: in vivo; how it was run: as §2
Mus musculus [30] = test: Tissue distribution in BDF1 female mice bearing an implanted lewis lung tumor after intravenous injection in stomach at 4 h.; assay type: ADME, organism-based; conditions: in vivo; how it was run: as §1
Mus musculus [31] = test: Tissue distribution in BDF1 female mice bearing an implanted lewis lung tumor after intravenous injection in muscle at 4 h.; assay type: ADME, organism-based; conditions: in vivo; how it was run: as §1
Mus musculus [32] = test: Tissue distribution in BDF1 female mice bearing an implanted lewis lung tumor after intravenous injection in tumor at 0.25 h.; assay type: ADME, organism-based; conditions: in vivo; how it was run: as §4
Mus musculus [33] = test: Tissue distribution in BDF1 female mice bearing an implanted lewis lung tumor after intravenous injection in blood at 4 h.; assay type: ADME, organism-based; conditions: in vivo; how it was run: as §2
Mus musculus [34] = test: Tissue distribution in BDF1 female mice bearing an implanted lewis lung tumor after intravenous injection in git(Section of intestine) at 4 h.; assay type: ADME, organism-based; conditions: in vivo; how it was run: as §2
Mus musculus [35] = test: Tissue distribution in BDF1 female mice bearing an implanted lewis lung tumor after intravenous injection in heart at 2 h.; assay type: ADME, organism-based; conditions: in vivo; how it was run: as §2
Mus musculus [36] = test: Radioactive constituent of 5-fluorouracil in urine at 4 hr time interval after intravenous injection into BDF1 female mice bearing lewis lung tumor; assay type: ADME, organism-based; conditions: in vivo; how it was run: as §3
Mus musculus [37] = test: Tissue distribution in BDF1 female mice bearing an implanted lewis lung tumor after intravenous injection in stomach at 0.5 h. Value in parentheses is organ to tumor ratio; assay type: ADME, organism-based; conditions: in vivo
How it was run: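 Female BDF₁ mice (18–20 g) with implanted Lewis lung tumor were given 23–193 kBq of the [2-¹⁴C] nucleoside in normal saline by tail vein. Tissue ¹⁴C was counted by combustion and liquid scintillation, with n = 6 per time point. The organ-to-tumor ratio was derived from the % injected dose per gram of wet tissue in the organ and in the tumor.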

Mus musculus [38] = test: Tissue distribution in BDF1 female mice bearing an implanted lewis lung tumor after intravenous injection in bone at 0.25 h; assay type: ADME, organism-based; conditions: in vivo; how it was run: as §2

Tissue distribution (Mus musculus [1]) | Tissue distribution (Mus musculus [2]) | Tissue distribution (Mus musculus [3]) | Tissue distribution (Mus musculus [4]) | Tissue distribution (Mus musculus [5]) | Tissue distribution (Mus musculus [6]) | Tissue distribution (Mus musculus [7]) | Tissue distribution (Mus musculus [8]) | Tissue distribution (Mus musculus [9]) | Tissue distribution (Mus musculus [10]) | Tissue distribution (Mus musculus [11]) | Tissue distribution (Mus musculus [12]) | Tissue distribution (Mus musculus [13]) | Tissue distribution (Mus musculus [14]) | Tissue distribution (Mus musculus [15]) | Tissue distribution (Mus musculus [16]) | Tissue distribution (Mus musculus [17]) | Tissue distribution (Mus musculus [20]) | Tissue distribution (Mus musculus [21]) | Tissue distribution (Mus musculus [23]) | Structure (SMILES) | also measured
3.37 | 1.59 | 0.02 | 0.005 | 0.18 | 1.44 | 0.85 | 0.01 | 0.01 | 21.9 | 0.004 | 1.54 | 0.08 | 0.35 | 0.02 | 0.51 | 0.03 | 0.16 | 0.08 | 0.01 | O=c1[nH]c(=O)n([C@H]2O[C@@H](CO)[C@H](O)[C@H]2F)cc1F | Total radioactivity (Mus musculus [18]): 5.4%; Total urine activity [19]: 0.2%; Total urine activity [22]: 68%; Total radioactivity (Mus musculus [24]): 1.4%; Tissue distribution (Mus musculus [25]): 0.01; Total radioactivity (Mus musculus [26]): 2.8%; Tissue distribution (Mus musculus [27]): 3.77; Tissue distribution (Mus musculus [28]): 8.21; Tissue distribution (Mus musculus [29]): 0.71; Tissue distribution (Mus musculus [30]): 0.02; Tissue distribution (Mus musculus [31]): 0.02; Tissue distribution (Mus musculus [32]): 5.26; Tissue distribution (Mus musculus [33]): 0.02; Tissue distribution (Mus musculus [34]): 0.04; Tissue distribution (Mus musculus [35]): 0.08; Total radioactivity (Mus musculus [36]): 16.3%
2.39 | 1.02 | 0.06 | 0.02 | 0.17 | 0.48 | 0.41 | 0.03 | 0.03 | 23.2 | 0.01 | 1.43 | 0.33 | 0.17 | 0.04 | 0.43 | 0.02 | 0.23 | 0.15 | 0.02 | O=c1[nH]c(=O)n([C@H]2O[C@@H](CO)[C@H](O)[C@H]2F)cc1Cl | Tissue distribution (Mus musculus [37]): 0.75; Tissue distribution (Mus musculus [38]): 0.77; Tissue distribution (Mus musculus [25]): 0.03; Tissue distribution (Mus musculus [27]): 1.08; Tissue distribution (Mus musculus [28]): 7.28; Tissue distribution (Mus musculus [29]): 0.38; Tissue distribution (Mus musculus [30]): 0.07; Tissue distribution (Mus musculus [31]): 0.05; Tissue distribution (Mus musculus [32]): 2.62; Tissue distribution (Mus musculus [33]): 0.06; Tissue distribution (Mus musculus [34]): 0.06; Tissue distribution (Mus musculus [35]): 0.17
